Where “and” joins values, the source holds several entries; their conditions need not be identical. Equal entries are not always repeated. Numbered stars: 1 amine (or outer) side, 2 acyl side, 3 side chain; on linkers, the order of the positions; unused ones are H or OH. Peptide text beside a SMILES is read from it. * marks the point of attachment. NHcHex = C1CCC(N*)CC1; CO = O=C([*:1])[*:2]
Experiments:
[1] = target: T1, Gonadotropin-releasing hormone receptor (Rattus norvegicus) (UniProt P30969); test: In vitro antagonist activity at GNRHR in CD rat anterior pituitary gland assessed as inhibition of LH-RH-stimulated LH release at compound to LH-RH molar ratio of 1000 after 4 hrs by radioimmunoassay; settings: concentration not given here
T1 sequence (whole entry): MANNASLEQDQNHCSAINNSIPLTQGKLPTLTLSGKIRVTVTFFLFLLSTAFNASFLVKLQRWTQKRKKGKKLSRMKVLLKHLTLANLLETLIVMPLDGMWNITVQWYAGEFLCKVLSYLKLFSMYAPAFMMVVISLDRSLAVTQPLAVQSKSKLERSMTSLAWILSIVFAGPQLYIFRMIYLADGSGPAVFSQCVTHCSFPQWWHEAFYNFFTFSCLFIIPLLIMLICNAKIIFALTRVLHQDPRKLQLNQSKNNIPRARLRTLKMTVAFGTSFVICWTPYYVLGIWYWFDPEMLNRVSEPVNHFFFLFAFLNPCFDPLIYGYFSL
Outline: (§1)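 Anterior pituitaries from diestrus CD rats (200-250 g) were dissociated enzymatically (collagenase, hyaluronidase, then Viokase). Cells were cultured 4 days at 1.67 × 10^5 cells/mL in DME with 10% horse serum and 2.5% fetal calf serum, then washed serum-free. Duplicate cultures received LH-RH (2-5 × 10^-10 M) with a single analogue concentration in serum-free DME for 4 h at 37 °C. LH in the medium was measured by RIA and reported as % inhibition of LH-RH-stimulated release.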

Rattus norvegicus [2] = test: Antiovulatory activity in sc dosed CD rat assessed as blockade of ovulation administered as six doses at 1200, 1230, 1300, 1350, 1400 and 1450 hrs during proestrus stage measured during estrus stage by dissecting microscopic analysis; type: functional
Outline: (§2)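 Cycling Charles River CD rats were given six subcutaneous injections of analogue in 0.1 mL propylene glycol on the afternoon of proestrus, and controls received vehicle alone. Rats were killed the next morning (estrus). Ovulating animals were scored and ova in the oviducts were counted under a dissecting microscope.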

Rattus norvegicus [3] = test: Antiovulatory activity in CD rat assessed as blockade of ovulation at 1 mg, sc administered as six doses at 1200, 1230, 1300, 1350, 1400 and 1450 hrs during proestrus stage measured during estrus stage by dissecting microscopic analysis; type: functional; outline: as §2
[4] = target: T1, Gonadotropin-releasing hormone receptor (Rattus norvegicus); test: In vitro antagonist activity at GNRHR in CD rat anterior pituitary gland assessed as inhibition of LH-RH-stimulated LH release at compound to LH-RH molar ratio of 200 after 4 hrs by radioimmunoassay; settings: concentration not given here; outline: as §1
[5] = target: T1, Gonadotropin-releasing hormone receptor (Rattus norvegicus); test: In vitro antagonist activity at GNRHR in CD rat anterior pituitary gland assessed as ratio of molar concentration of compound to LH-RH for inhibition of LH-RH-stimulated LH release after 4 hrs by radioimmunoassay
Outline: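 Monolayers were cultured 4 days from dissociated anterior pituitary cells of diestrus CD rats. They were exposed in duplicate to LH-RH (2-5 × 10^-10 M) plus multiple analogue concentrations in serum-free DME for 4 h at 37 °C. LH in the medium was measured by radioimmunoassay. The ED50 molar ratio is the analogue:LH-RH molar ratio giving 50% inhibition of LH-RH-stimulated LH release.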

| inhibition [1] | inhibition [4] | ED50 [5] | Compound | ED50 (Rattus norvegicus [2]) | inhibition (INH) (Rattus norvegicus [3]) |
| --- | --- | --- | --- | --- | --- |
| 16% |  |  | CC(C)C[C@H](NC(=O)CNC(=O)[C@H](Cc1ccc(O)cc1)NC(=O)[C@H](CO)NC(=O)[C@H](Cc1c[nH]c2ccccc12)NC(=O)[C@H](Cc1ccc(O)cc1)NC(=O)OCc1ccccc1)C(=O)N[C@@H](CCCNC(=N)N)C(=O)N1CCC[C@H]1C(=O)NCC(N)=O (HELM PEPTIDE1{[O=C(OCc1ccccc1)[*:2]].Y.W.S.Y.G.L.R.P.G.[am]}$$$$V2.0) |  |  |
|  | 68% |  | CC(C)C[C@H](NC(=O)[C@@H](CO)NC(=O)[C@H](Cc1ccc(O)cc1)NC(=O)[C@H](CO)NC(=O)[C@H](Cc1c[nH]c2ccccc12)NC(=O)[C@H](COCc1ccccc1)NC(=O)OC(C)(C)C)C(=O)N[C@@H](CCCNC(=N)N)C(=O)N1CCC[C@H]1C(=O)NCC(N)=O.Cl | >1 mg | 0% |
|  | 87% | 8 molar ratio | CC(C)C[C@H](NC(=O)[C@@H](Cc1c[nH]c2ccccc12)NC(=O)[C@H](Cc1ccc(O)cc1)NC(=O)[C@H](CO)NC(=O)[C@H](Cc1c[nH]c2ccccc12)NC(=O)[C@H](CCC(N)=O)NC(=O)OCc1ccccc1)C(=O)N[C@@H](CCCNC(=N)N)C(=O)N1CCC[C@H]1C(=O)NCC(N)=O.Cl | >1 mg | 0% |
| 35% |  |  | CC(C)C[C@H](NC(=O)CNC(=O)[C@H](Cc1ccc(O)cc1)NC(=O)[C@H](CO)NC(=O)[C@H](Cc1c[nH]c2ccccc12)NC(=O)[C@H](CC(N)=O)NC(=O)OCc1ccccc1)C(=O)N[C@@H](CCCNC(=N)N)C(=O)N1CCC[C@H]1C(=O)NCC(N)=O (HELM PEPTIDE1{[O=C(OCc1ccccc1)[*:2]].N.W.S.Y.G.L.R.P.G.[am]}$$$$V2.0) |  |  |
|  | 83% |  | CC(C)C[C@H](NC(=O)[C@@H](Cc1ccc(O)cc1)NC(=O)[C@H](Cc1ccc(O)cc1)NC(=O)[C@H](CO)NC(=O)[C@H](Cc1c[nH]c2ccccc12)NC(=O)[C@@H](Cc1ccccc1)NC(=O)OCc1ccccc1)C(=O)N[C@@H](CCCNC(=N)N)C(=O)N1CCC[C@H]1C(=O)NCC(N)=O.Cl | >1 mg | 0% |
| 51% |  |  | CC(C)C[C@H](NC(=O)CNC(=O)[C@H](Cc1ccc(O)cc1)NC(=O)[C@H](CO)NC(=O)[C@H](Cc1c[nH]c2ccccc12)NC(=O)Cc1ccccc1)C(=O)N[C@@H](CCCNC(=N)N)C(=O)N1CCC[C@H]1C(=O)NCC(N)=O (HELM PEPTIDE1{[O=C(Cc1ccccc1)[*:2]].W.S.Y.G.L.R.P.G.[am]}$$$$V2.0) |  |  |
|  | 83% and 93% | 22 molar ratio | CC(C)C[C@H](NC(=O)[C@@H](Cc1ccccc1)NC(=O)[C@H](Cc1ccc(O)cc1)NC(=O)[C@H](CO)NC(=O)[C@H](Cc1c[nH]c2ccccc12)NC(=O)[C@H](CCC(N)=O)NC(=O)OCc1ccccc1)C(=O)N[C@@H](CCCNC(=N)N)C(=O)N1CCC[C@H]1C(=O)NCC(N)=O |  |  |
| 48% |  |  | CC(C)C[C@H](NC(=O)CNC(=O)[C@H](Cc1ccc(O)cc1)NC(=O)[C@H](CO)NC(=O)[C@H](Cc1c[nH]c2ccccc12)NC(=O)[C@@H](NC(=O)OCc1ccccc1)C(C)C)C(=O)N[C@@H](CCCNC(=N)N)C(=O)N1CCC[C@H]1C(=O)NCC(N)=O (HELM PEPTIDE1{[O=C(OCc1ccccc1)[*:2]].V.W.S.Y.G.L.R.P.G.[am]}$$$$V2.0) |  |  |
|  | 50% |  | CC(=O)O.CCNC(=O)[C@@H]1CCCN1C(=O)[C@H](CCCNC(=N)N)NC(=O)[C@H](CC(C)C)NC(=O)[C@@H](CO)NC(=O)[C@H](Cc1ccc(O)cc1)NC(=O)[C@H](CO)NC(=O)[C@H](Cc1c[nH]c2ccccc12)NC(=O)[C@H](CCC(N)=O)NC(=O)OCc1ccccc1 | >1 mg | 0% |
|  |  |  | CC(=O)O.CC(C)C[C@H](NC(=O)[C@@H](Cc1ccccc1)NC(=O)[C@H](Cc1ccc(O)cc1)NC(=O)[C@H](CO)NC(=O)[C@H](Cc1c[nH]c2ccccc12)NC(=O)[C@H](CCC(N)=O)NC(=O)OCc1ccccc1)C(=O)N[C@@H](CCCNC(=N)N)C(=O)N1CCC[C@H]1C(=O)NCC(N)=O | >3 mg | 20% |
|  | 75% |  | CC(=O)O.CCNC(=O)[C@@H]1CCCN1C(=O)[C@H](CCCNC(=N)N)NC(=O)[C@H](CC(C)C)NC(=O)[C@@H](Cc1ccc(OC)cc1)NC(=O)[C@H](Cc1ccc(O)cc1)NC(=O)[C@H](CO)NC(=O)[C@H](Cc1c[nH]c2ccccc12)NC(=O)[C@H](COCc1ccccc1)NS(C)(=O)=O | >1 mg | 0% |
|  |  |  | CC(C)C[C@H](NC(=O)[C@@H](Cc1ccccc1)NC(=O)[C@H](Cc1ccc(O)cc1)NC(=O)[C@H](CO)NC(=O)[C@H](Cc1c[nH]c2ccccc12)NC(=O)[C@H](CCC(N)=O)NC(=O)OCc1ccccc1)C(=O)N[C@@H](CCCNC(=N)N)C(=O)N1CCC[C@H]1C(=O)NCC(N)=O.Cl | >1 mg |  |
| 70% |  |  | CC[C@H](C)[C@H](NC(=O)OCc1ccccc1)C(=O)N[C@@H](Cc1c[nH]c2ccccc12)C(=O)N[C@@H](CO)C(=O)N[C@@H](Cc1ccc(O)cc1)C(=O)NCC(=O)N[C@@H](CC(C)C)C(=O)N[C@@H](CCCNC(=N)N)C(=O)N1CCC[C@H]1C(=O)NCC(N)=O.Cl (HELM PEPTIDE1{[O=C(OCc1ccccc1)[*:2]].I.W.S.Y.G.L.R.P.G.[am]}$$$$V2.0) | >1 mg | 20% |
| 95% |  | 750 molar ratio | CC(C)C[C@H](NC(=O)CNC(=O)[C@H](Cc1ccc(O)cc1)NC(=O)[C@H](CO)NC(=O)[C@H](Cc1c[nH]c2ccccc12)NC(=O)[C@H](CC(C)C)NC(=O)OCc1ccccc1)C(=O)N[C@@H](CCCNC(=N)N)C(=O)N1CCC[C@H]1C(=O)NCC(N)=O.Cl (HELM PEPTIDE1{[O=C(OCc1ccccc1)[*:2]].L.W.S.Y.G.L.R.P.G.[am]}$$$$V2.0) | >3 mg | 40% |
| 0% |  |  | CC(C)C[C@H](NC(=O)CNC(=O)[C@H](Cc1ccc(O)cc1)NC(=O)[C@H](CO)NC(=O)[C@H](Cc1c[nH]c2ccccc12)NC(=O)[C@H](CCC(N)=O)NC=O)C(=O)N[C@@H](CCCNC(=N)N)C(=O)N1CCC[C@H]1C(=O)NCC(N)=O (HELM PEPTIDE1{[O=C[*:2]].Q.W.S.Y.G.L.R.P.G.[am]}$$$$V2.0) |  |  |
| 15% |  |  | CC(C)C[C@H](NC(=O)CNC(=O)[C@H](Cc1ccc(O)cc1)NC(=O)[C@H](CO)NC(=O)[C@H](Cc1c[nH]c2ccccc12)NC(=O)[C@H](CCC(N)=O)NC(=O)OC(C)(C)C)C(=O)N[C@@H](CCCNC(=N)N)C(=O)N1CCC[C@H]1C(=O)NCC(N)=O (HELM PEPTIDE1{[CC(C)(C)OC(=O)[*:2]].Q.W.S.Y.G.L.R.P.G.[am]}$$$$V2.0) |  |  |
|  |  |  | CCNC(=O)[C@@H]1CCCN1C(=O)[C@H](CCCNC(=N)N)NC(=O)[C@H](CC(C)C)NC(=O)[C@H](NC(=O)[C@H](Cc1ccc(O)cc1)NC(=O)[C@H](CO)NC(=O)[C@H](Cc1c[nH]c2ccccc12)NC(=O)[C@H](CCC(N)=O)NC(=O)OCc1ccccc1)[C@@H](O)c1ccccc1.Cl | 0.4 mg | 100% |
| 40% |  |  | CCNC(=O)CNC(=O)[C@@H]1CCCN1C(=O)[C@H](CCCNC(=N)N)NC(=O)[C@H](CC(C)C)NC(=O)CNC(=O)[C@H](Cc1ccc(O)cc1)NC(=O)[C@H](CO)NC(=O)[C@H](Cc1c[nH]c2ccccc12)NC(=O)[C@H](CCC(N)=O)NC(=O)OCc1ccccc1 (HELM PEPTIDE1{[O=C(OCc1ccccc1)[*:2]].Q.W.S.Y.G.L.R.P.G.[CCN[*:1]]}$$$$V2.0) |  |  |
| 81% |  |  | CCNC(=O)[C@@H]1CCCN1C(=O)[C@H](CCCNC(=N)N)NC(=O)[C@H](CC(C)C)NC(=O)CNC(=O)[C@H](Cc1ccc(O)cc1)NC(=O)[C@H](CO)NC(=O)[C@H](Cc1c[nH]c2ccccc12)NC(=O)[C@H](CC(C)C)NC(=O)OCc1ccccc1.Cl | >1 mg | 20% |
| 100% |  |  | CCNC(=O)[C@@H]1CCCN1C(=O)[C@H](CCCNC(=N)N)NC(=O)[C@H](CC(C)C)NC(=O)[C@@H](C)NC(=O)[C@H](Cc1ccc(O)cc1)NC(=O)[C@H](CO)NC(=O)[C@H](Cc1c[nH]c2ccccc12)NC(=O)[C@H](CCC(N)=O)NC(=O)OCc1ccccc1.Cl | >3 mg | 20% |
| 19% |  |  | CC(C)C[C@H](NC(=O)CNC(=O)[C@H](Cc1ccc(O)cc1)NC(=O)[C@H](CO)NC(=O)[C@H](Cc1c[nH]c2ccccc12)NC(=O)NC1CCCCC1)C(=O)N[C@@H](CCCNC(=N)N)C(=O)N1CCC[C@H]1C(=O)NCC(N)=O ({NHcHex-CO}-WSYGLRPG-NH2) |  |  |
